Hits are enriched below; roughly 1.3% of the tested compounds scored in any of these assays.
Furin inhibitor: human furin inhibitors, primary screen, biochemical, fluorescence intensity; purified furin, fluorogenic substrate cleavage; inhibition, % at 20 µM or 30 µM; hit rate 0.061% among 220,000; AID 463115, 2010; in the data active means inhibition above about 25%
Target sequence (P09958 108-714 limits assumed): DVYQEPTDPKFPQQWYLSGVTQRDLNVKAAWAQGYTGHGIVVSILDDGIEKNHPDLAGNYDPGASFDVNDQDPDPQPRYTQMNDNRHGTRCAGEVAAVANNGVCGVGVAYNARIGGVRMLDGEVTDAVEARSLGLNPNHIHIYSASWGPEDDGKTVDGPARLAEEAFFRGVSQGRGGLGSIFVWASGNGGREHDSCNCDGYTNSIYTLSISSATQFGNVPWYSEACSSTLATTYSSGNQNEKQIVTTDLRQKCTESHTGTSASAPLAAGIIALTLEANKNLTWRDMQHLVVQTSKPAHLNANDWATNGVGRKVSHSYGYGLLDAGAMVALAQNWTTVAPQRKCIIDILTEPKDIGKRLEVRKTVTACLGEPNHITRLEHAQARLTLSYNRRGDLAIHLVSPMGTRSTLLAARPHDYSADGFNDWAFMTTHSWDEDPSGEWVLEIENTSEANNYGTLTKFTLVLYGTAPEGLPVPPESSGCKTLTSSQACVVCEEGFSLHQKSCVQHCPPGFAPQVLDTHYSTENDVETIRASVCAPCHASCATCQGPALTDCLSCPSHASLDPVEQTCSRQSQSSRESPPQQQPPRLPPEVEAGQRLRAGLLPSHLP
EP2 mod: EP2 receptor modulators, cAMP readout, primary screen, cell-based, HTRF cAMP, PGE2 stimulation. hit rate 0.83% among 260,000. AID 940, 2007. Prostaglandin E2 receptor EP2 subtype (Homo sapiens), P43116. induction, % at 25 µM. EP2-expressing cells, cAMP HTRF FRET, PGE2 co-stimulation;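 active means compounds whose cAMP rise, as percent of the full-agonist control response, exceeds 60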;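 further: rat C6 glioma line stably carrying human EP2 under a CMV promoter; the protocol text gives 20 µM as final concentration; 100% = response of wells given 1 µM PGE2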
JMJD2C inh: inhibitors of GASC-1 histone demethylase, primary screen, biochemical, fluorescence, DELFIA europium; Lysine-specific demethylase 4C (Homo sapiens), Q9H3R0; GST-JMJD2C(1-420) H3K9me3 demethylation; inhibition, % at 2.35 µM; hit rate 0.069% among 330,000; AID 2099, 2009;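 active means more than half of a compound's replicate wells show inhibition beyond 50%, single wells judged on their own value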;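 further: signal counts dimethyl H3K9 product captured on neutravidin plate; 0% = median of DMSO wells and 100% = 0.3 times that DMSO median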
NR2E3 ag-1: NR2E3 agonists in two-hybrid cells, primary screen, cell-based, luminescence, CHO-S, Gal4-NCOR/VP16-NR2E3. luciferase. inhibition of corepressor binding, % at 3.98 µM. hit rate 0.35% among 360,000. AID 602229, 2012;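 active means inhibition above the mean of all tested compounds plus 3 SD, cut at about 70% in these data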;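 further: 0% = DMSO with NR2E3 transfected cells and 100% = cells lacking NR2E3 construct; higher means lower luciferase signal from less NR2E3 corepressor binding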
NR2E3 ag-2: inhibitors of NR2E3-RetCOR corepressor binding, primary screen, NR2E3 agonist project, biochemical, TR-FRET, GST-NR2E3, biotin-RetCOR; Photoreceptor-specific nuclear receptor (Homo sapiens), Q9Y5X4; 1536-well; inhibition of corepressor binding, % at 4.78 µM; hit rate 0.12% among 320,000;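 active means percent inhibition above the cutoff of mean plus 3 SD of all tested compounds, set per screening campaign, cut at about 20% in these data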;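 further: 0% = DMSO wells and 100% = biotin wells as full block of FRET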
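Material: NR2E3–RetCOR corepressor complex | Quantity: 1.35 nM GST-tagged NR2E3 final | Schedule: 5 h at 4 °C | Replication: Singlicate compound wells | Reagent: RetCOR corepressor, biotinylated, 7 nM | Controls: Biotin wells as high control, 0.6% DMSO wells as low control | Signal: TR-FRET, Eu(K)-anti-GST donor, streptavidin-D2 acceptor, ex 340, em 617/671 nm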
PGE2 EP2 inh: human EP2 receptor antagonists, primary screen, TR-FRET cAMP, C6 glioma cells | hit rate 0.52% among 260,000 | inhibition, % at 25 µM | C6 glioma cells expressing human EP2; cells stimulated with saturating PGE2 | Prostaglandin E2 receptor EP2 subtype (Homo sapiens), P43116;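 active means percent inhibition above 40 after rounding to a whole number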;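 further: rat C6 glioma host cells with rolipram phosphodiesterase inhibitor present; the protocol text gives 20 µM as final concentration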
* hit, by the source's call; . = not tested or not shown; ! = not confirmed by another sample.

SMILES	Furin inhibitor	EP2 mod	JMJD2C inh	NR2E3 ag-1	NR2E3 ag-2	PGE2 EP2 inh
Cc1cc(C(F)F)n2nc(C(=O)Nc3sc4c(c3C(=O)OC(C)C)CCCC4)nc2n1	.	67*	.	.	.	13
O=C(N=c1ccn(-c2nc3ccccc3nc2NS(=O)(=O)c2ccccc2)cc1)c1cccs1	-16	0	-3	-5	4	49*
O=C(Cn1sc2ccccc2c1=O)NC12CC3CC(CC(C3)C1)C2	-19	-50	21	-18	4	132*
Cc1ccc(C(=O)C2CCN(CC(=O)Nc3ccc4c(c3)CCC4)CC2)cc1	.	-28	.	.	.	2
CCn1c(C(CC(C)C)NC(=O)Cc2c[nH]c3ccccc23)nc2cccnc21 (stereo unspecified)	.	-5	.	.	.	10
O=C1C2=C(Nc3cc([N+](=O)[O-])ccc3N2)O[C@H]1c1ccc([C@H]2OC3=C(Nc4ccc([N+](=O)[O-])cc4N3)C2=O)cc1	.	-24	.	.	.	58*
COc1ccc(OC)c(-c2[nH]nc3c2C(c2ccc(C(C)C)cc2)C(C#N)=C(N)O3)c1 (stereo unspecified)	.	14	.	.	.	11
CC(C)C(c1nnnn1C(C)(C)C)N(Cc1cccs1)Cc1cc2cc3c(cc2[nH]c1=O)OCO3 (stereo unspecified)	.	55	.	.	.	12
Cc1nc2c(c(=O)[nH]1)CCN(Cc1ccc(N3CCCC3)cc1C)C2	.	-64	.	.	.	7
COc1ccc(C2=NOC(Cn3nc(-c4ccccc4)cc3C(=O)NCc3ccccc3OC)C2)cc1 (stereo unspecified)	.	.	.	-28	.	.
NC(=O)COc1cccc2cccnc12	-12	1	74*	-27	1	7
CCOC(=O)CSc1nc2ccc(C)cc2cc1CC	.	62*	.	.	.	12
CC(C)(C)n1nnnc1C(c1cccnc1)N(CCc1ccccc1)Cc1cccs1 (stereo unspecified)	.	63*	.	.	.	8
CN1CCCC[C@@H]1CCN1c2ccccc2Sc2ccc(S(C)=O)cc21 (stereo partly specified)	.	13	.	.	.	44*
OC(CNc1ncnc2sccc12)c1ccccc1 (stereo unspecified)	.	.	1	46	3	.
CCOC(=O)c1sc2ccccc2c1OC(=O)c1ccccc1	-15	65*	12	1	-4	12
C[N@@+]1(CC[N@+]2(C)CCC[C@@H]2c2cccnc2)CCC[C@@H]1c1cccnc1	.	26	.	.	.	47*
CCOc1cc(-c2nn3cnnc3s2)cc(OCC)c1OCC	-28	61*	10	-1	-2	7
Nc1ccc(-c2ccc(Nc3cc(S(=O)(=O)O)c(N)c4c3C(=O)c3ccccc3C4=O)cc2)c(S(=O)(=O)O)c1	.	-3	.	.	.	55*
O=C(O)CCCCCN1C(=O)C2CCCCC2C1=O (stereo unspecified)	-18	10	4	-19	5	6
C=CCNc1nc(Nc2ccc(OC)cc2)nc(OCC)n1	-20	62*!	1	8	1	19
CCOC(=O)c1nn(-c2ccc(F)cc2)c2nc(-c3ccccc3)c(C#N)c(=O)n12	-17	65*	3	-5	1	9
COc1ccc(C2(NCc3ccc(OCC(=O)N4CCCC4)cc3)CC2)cc1	.	-37	.	.	.	9
CCc1ccc(NC(=O)N(Cc2ccco2)C(C)c2cccs2)cc1 (stereo unspecified)	1	-3	-1	22	2	8
CNc1nc(NCCOC23CC4CC(CC(C4)C2)C3)nc(OCC(F)(F)F)n1	29*	12	15	-85	2	-3
SMILES	Furin inhibitor	EP2 mod	JMJD2C inh	NR2E3 ag-1	NR2E3 ag-2	PGE2 EP2 inh
c1ccc(Cn2c(-c3cncs3)nc3ccccc32)cc1	-20	32	-1	-74	-1	3
CC1=C(C#N)C(=O)N(C2CCS(=O)(=O)C2)C(=O)/C1=C\c1ccco1 (stereo unspecified)	-3	13	15	.	27*	6
Cc1cc(N2CCCC2=O)cc(C)c1S(=O)(=O)NCCOc1ccc(C(C)(C)C)cc1	-12	-64	8	95*	3	8
CC(NC(=O)C(c1ccccc1)C1CCCCC1)c1nc(-c2cccnc2)n[nH]1 (stereo unspecified)	.	21	.	.	.	.
Cc1ccc2cc(C(c3nnnn3C(C)(C)C)N3CCN(c4cccc(C)c4C)CC3)c(=O)[nH]c2c1 (stereo unspecified)	.	-40	.	.	.	5
Cc1nn(-c2ccccc2)c(Cl)c1C(=O)N1CCN(c2ncnc3c2cnn3-c2ccccc2)CC1	-9	-43	2	0	0	40*
CC(CN1CCCC1)OC(=O)COc1ccccc1 (stereo unspecified)	-10	7	50*	-21	-2	23
CCc1ccc2[nH]c(=O)c(CN(CC3CCCO3)C(=S)NCc3ccccc3)cc2c1 (stereo unspecified)	.	66*	.	.	.	12
c1ccc2[nH]c(CCCCc3nc4ccccc4[nH]3)nc2c1	.	.	9	-7	2	.
Cn1ccnc1Sc1nc(Nc2cccc(Cl)c2)nc(N2CCOCC2)n1	-16	61*	3	9	-8	7
Cc1ccc(OCCCC(=O)Nc2nc3ccccc3[nH]2)cc1	-12	-29	-12	5	2	11
Cc1cc2ccccc2n2c(=O)n(CC(C)NC(=O)c3ccc(C(N)=O)cc3F)nc12 (stereo unspecified)	.	8	.	.	.	9
Cc1sc2ncn(Cc3ccc(Cl)cc3Cl)c(=O)c2c1C	.	-12	.	.	.	13
CN(C)Cc1ccc(-c2cc3onc(-c4ccccc4)c3c(=O)n2C)cc1	.	-14	.	.	.	44*
C=CCCCN(Cc1ccccc1)S(=O)(=O)c1ccccc1Br	-15	61*	-25	9	-1	6
O=C(Cc1ccc(F)cc1Cl)N1CCCC(c2noc(-c3ccccn3)n2)C1 (stereo unspecified)	.	-36	.	.	.	8
O=C(CN1CCC(n2nnc3cc(C(F)(F)F)ccc32)CC1)NCc1ccccc1	.	-28	.	.	.	6
Cc1cc2c(=O)n(CC(=O)NCc3noc(-c4ccccc4)n3)cnc2s1	.	-8	.	.	.	5
Brc1ccc(-c2cnc(-c3cccs3)o2)cc1	-16	61*!	1	-28	4	6
C[N+](C)(C)c1nc(N)nc2c1ncn2[C@H]1O[C@@H](CO)[C@H](O)[C@H]1O	.	-3	.	.	.	45*
CC(C)C1=C[C@@]23CC[C@@H]4[C@](C)(CCC[C@@]4(C)C(=O)O)[C@@H]2C[C@@H]1[C@H](C(=O)O)[C@@H]3C(=O)O	.	5	.	.	.	50*

High-throughput results (PubChem BioAssay)
